The structures appear in SMILES notation. ≈ marks a conversion by molar mass, not a printed value.

Assay [1] in a line: Antioxidant activity assessed as ascorbic acid equivalent ferric ion reducing activity per 100 gram at 200 ug/ml by FRAP assay. The assay is classed as functional.
Assay [2] relates to Mycobacterium tuberculosis. The experiment in a line: Antimycobacterial activity against Mycobacterium tuberculosis H37Rv at 250 ug/ml. The assay is classed as functional. The method in brief:
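M. tuberculosis H37Rv tested on L.J. (Löwenstein–Jensen) medium.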

Another assay has as its system Candida albicans. The experiment in a line: Antifungal activity against Candida albicans MTCC 227 after 48 hrs by broth microdilution method. It is filed as functional. Conditions: MTCC 227, 48 h. For orientation: Broth dilution looks for growth in wells or tubes with falling amounts of substance.
The next assay deals with Aspergillus fumigatus. The experiment in a line: Antifungal activity against Aspergillus fumigatus MTCC 3008 after 48 hrs by broth microdilution method. The assay is classed as functional. Conditions: MTCC 3008, 48 h.
Another assay concerns Vibrio cholerae. The experiment in a line: Antibacterial activity against Vibrio cholerae MTCC 3906 after 24 hrs by broth microdilution method. The assay is classed as functional. The note with it: MTCC 3906, 24 h.
A further assay deals with Salmonella typhi. Put plainly: Antibacterial activity against Salmonella typhi MTCC 98 after 24 hrs by broth microdilution method. The assay is classed as functional, Salmonella enterica subsp. enterica serovar Typhi. Conditions: Salmonella enterica, MTCC 98, 24 h.
The subject of a further assay is Escherichia coli. Put plainly: Antibacterial activity against Escherichia coli MTCC 443 after 24 hrs by broth microdilution method. It is filed as functional. The note with it: MTCC 443, 24 h.
Another assay has as its system Streptococcus pneumoniae. The experiment in a line: Antibacterial activity against Streptococcus pneumoniae MTCC 1936 after 24 hrs by broth microdilution method. The assay is classed as functional. The note with it: MTCC 1936, 24 h.
For another assay, the system named is Clostridium tetani. Put plainly: Antibacterial activity against Clostridium tetani MTCC 449 after 24 hrs by broth microdilution method. It is filed as functional. Conditions: MTCC 449, 24 h.
For the next assay, the system named is Bacillus subtilis. Put plainly: Antibacterial activity against Bacillus subtilis MTCC 441 after 24 hrs by broth microdilution method. It is filed as functional. The note with it: MTCC 441, 24 h.

On to `Cc1nn(-c2ccccc2Cl)c2c1[C@@H]1c3c(ccc4c(C)cc(=O)oc34)OC[C@@H]1CO2`, for which the Activity in [1] is 200 mmol. In [2], this compound came in with an inhibition at 250 µg/mL of 30%. Moreover, the minimum inhibitory concentration (MIC) with Candida albicans was 1000 µg/mL (≈ 2300 µM); against Aspergillus fumigatus, above 1000 µg/mL; in the assay on Vibrio cholerae, 250 µg/mL (≈ 575 µM); against Salmonella typhi, 100 µg/mL (≈ 230 µM); against Escherichia coli it was 125 µg/mL (≈ 287 µM); against Streptococcus pneumoniae, 100 µg/mL (≈ 230 µM). Also, the minimal inhibitory concentration (MIC) in the assay with Clostridium tetani turned out to be 200 µg/mL (≈ 460 µM); against Bacillus subtilis, 62.5 µg/mL (≈ 144 µM).

Turning to `Cc1nn(-c2cccc(Cl)c2)c2c1[C@@H]1c3cc4ccccc4nc3SC[C@@H]1CO2`, the Activity in assay [1] is 128 mmol. The inhibition at 250 µg/mL in assay [2] worked out at 61%. Also, the MIC with Candida albicans was above 1000 µg/mL; against Aspergillus fumigatus, 1000 µg/mL (≈ 2380 µM); in the assay with Vibrio cholerae, 200 µg/mL (≈ 476 µM); against Salmonella typhi it was 100 µg/mL (≈ 238 µM); against Escherichia coli, 62.5 µg/mL (≈ 149 µM); in the assay on Streptococcus pneumoniae, 250 µg/mL (≈ 595 µM). For the same compound, the MIC with Clostridium tetani was determined as 125 µg/mL (≈ 298 µM); against Bacillus subtilis it was 200 µg/mL (≈ 476 µM).

`Cc1nn(-c2ccccc2)c2c1[C@@H]1c3c(ccc4c(C)cc(=O)oc34)OC[C@@H]1C(C)(C)O2`: the Activity in assay [1] was determined as 146 mmol. Also, at 250 µg/mL the inhibition in assay [2] was 65%. Moreover, the MIC in the assay on Candida albicans came to 1000 µg/mL (≈ 2330 µM); with Aspergillus fumigatus, 200 µg/mL (≈ 467 µM); against Vibrio cholerae it was 250 µg/mL (≈ 583 µM); in the assay on Salmonella typhi, 250 µg/mL (≈ 583 µM); with Escherichia coli, 250 µg/mL (≈ 583 µM); against Streptococcus pneumoniae it was 200 µg/mL (≈ 467 µM). The MIC in the assay with Clostridium tetani was found to be 500 µg/mL (≈ 1170 µM); against Bacillus subtilis it was 200 µg/mL (≈ 467 µM).

In the case of `Cc1nn(-c2cccc(Cl)c2)c2c1[C@@H]1c3c(ccc4c(C)cc(=O)oc34)OC[C@@H]1CO2`, the Activity in [1] was determined as 158 mmol. Further, at 250 µg/mL the inhibition in assay [2] was 19%. Also, the MIC in the assay on Candida albicans was 1000 µg/mL (≈ 2300 µM); against Aspergillus fumigatus it was 250 µg/mL (≈ 575 µM); against Vibrio cholerae, 250 µg/mL (≈ 575 µM); against Salmonella typhi, 200 µg/mL (≈ 460 µM); against Escherichia coli, 100 µg/mL (≈ 230 µM); against Streptococcus pneumoniae, 62.5 µg/mL (≈ 144 µM). The values for the minimal inhibitory concentration (MIC) in the assay with Clostridium tetani and against Bacillus subtilis were 62.5 µg/mL (≈ 144 µM) and 200 µg/mL (≈ 460 µM), respectively.

Consider `Cc1nn(-c2ccc([N+](=O)[O-])cc2)c2c1[C@@H]1c3c(ccc4c(C)cc(=O)oc34)OC[C@@H]1C(C)(C)O2`, for which the Activity in [1] stood at 138 mmol. This compound gave an inhibition at 250 µg/mL in assay [2] of 88%. For the same compound, the MIC in the assay with Candida albicans stood at 250 µg/mL (≈ 528 µM); against Aspergillus fumigatus it was 500 µg/mL (≈ 1060 µM); in the assay on Vibrio cholerae, 200 µg/mL (≈ 422 µM); against Salmonella typhi it was 125 µg/mL (≈ 264 µM); against Escherichia coli, 200 µg/mL (≈ 422 µM); against Streptococcus pneumoniae, 200 µg/mL (≈ 422 µM). Further, the MIC against Clostridium tetani and in the assay on Bacillus subtilis was 200 µg/mL (≈ 422 µM) throughout.

With `Cc1nn(-c2ccccc2)c2c1[C@@H]1c3cc4cccc(C)c4nc3SC[C@@H]1CO2`, the Activity in assay [1] was 160 mmol. Further, in assay [2], testing at 250 µg/mL gave an inhibition of 38%. Further, the minimum inhibitory concentration (MIC) against Candida albicans was 1000 µg/mL (≈ 2500 µM); in the assay on Aspergillus fumigatus it was 250 µg/mL (≈ 626 µM); in the assay with Vibrio cholerae, 250 µg/mL (≈ 626 µM); in the assay with Salmonella typhi, 200 µg/mL (≈ 501 µM); in the assay with Escherichia coli it was 250 µg/mL (≈ 626 µM); against Streptococcus pneumoniae, 250 µg/mL (≈ 626 µM). Moreover, the MIC against Clostridium tetani was found to be 200 µg/mL (≈ 501 µM); in the assay with Bacillus subtilis, 100 µg/mL (≈ 250 µM).

Consider `Cc1ccc(-n2nc(C)c3c2OC[C@H]2CSc4nc5ccccc5cc4[C@@H]32)cc1`, for which the Activity in [1] turned out to be 121 mmol. In assay [2], the inhibition at 250 µg/mL stood at 33%. Further, the minimum inhibitory concentration (MIC) is 1000 µg/mL (≈ 2500 µM) in the assay with Candida albicans; 1000 µg/mL (≈ 2500 µM) with Aspergillus fumigatus; 200 µg/mL (≈ 501 µM) against Vibrio cholerae; 125 µg/mL (≈ 313 µM) against Salmonella typhi; 125 µg/mL (≈ 313 µM) in the assay on Escherichia coli; 62.5 µg/mL (≈ 156 µM) against Streptococcus pneumoniae. In addition, the MIC against Clostridium tetani and with Bacillus subtilis was 200 µg/mL (≈ 501 µM) each time.

Consider `Cc1nn(-c2cc(Cl)ccc2Cl)c2c1[C@@H]1c3cc4cccc(C)c4nc3SC[C@@H]1CO2`, for which the Activity in [1] amounted to 129 mmol. Moreover, in [2], testing at 250 µg/mL gave an inhibition of 49%. Also, the minimum inhibitory concentration (MIC) in the assay on Candida albicans turned out to be 1000 µg/mL (≈ 2130 µM); with Aspergillus fumigatus it was 1000 µg/mL (≈ 2130 µM); in the assay with Vibrio cholerae, 100 µg/mL (≈ 213 µM); against Salmonella typhi, 200 µg/mL (≈ 427 µM); against Escherichia coli, 62.5 µg/mL (≈ 133 µM); in the assay on Streptococcus pneumoniae, 250 µg/mL (≈ 534 µM). For the same compound, the MIC in the assay on Clostridium tetani and against Bacillus subtilis was 100 µg/mL (≈ 213 µM) throughout.

Regarding `Cc1nn(-c2cc(Cl)ccc2Cl)c2c1[C@@H]1c3c(ccc4c(C)cc(=O)oc34)OC[C@@H]1CO2`, in assay [1], the Activity is 184 mmol. Besides, the inhibition at 250 µg/mL in [2] amounted to 28%. Moreover, the MIC against Candida albicans was 250 µg/mL (≈ 533 µM); in the assay on Aspergillus fumigatus, above 1000 µg/mL; in the assay with Vibrio cholerae, 100 µg/mL (≈ 213 µM); with Salmonella typhi, 250 µg/mL (≈ 533 µM); against Escherichia coli, 125 µg/mL (≈ 266 µM); in the assay with Streptococcus pneumoniae it was 200 µg/mL (≈ 426 µM). Besides, the MIC with Clostridium tetani worked out at 250 µg/mL (≈ 533 µM); with Bacillus subtilis it was 200 µg/mL (≈ 426 µM).

One may read the inhibition as the drop in the measured response relative to a control, in per cent. The low end stands for little suppression, the high end for strong suppression. As usually defined, the MIC is the lowest concentration that inhibits growth of the organism. Lower therefore signals a more susceptible organism.

The record behind these values is ChEMBL document CHEMBL2331438, “An efficient domino reaction in ionic liquid: synthesis and biological evaluation of some pyrano- and thiopyrano-fused heterocycles” (2013).
